# In ChEMBL document CHEMBL4028906, “Allosteric Inhibitors of SHP2 with Therapeutic Potential for Cancer Treatment” (J Med Chem, 2017):
# Calls of active or inactive are those of the source. No cut-off for these calls is given here.
# Columns and labels:
# BT-474 = assay: Antiproliferative activity against human BT474 cells at 3 to 6 uM after 2 days by CellTiter-Glo assay; assay type: functional, cell-based
# Outline: (§1)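 3000 cells/well in 96-well plates, grown overnight, then inhibitor at indicated concentrations for 2 days (48 h). Viability by CellTiter-Glo; mean±s.d., n=3.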
# [1] = molecular target: T1, Tyrosine-protein phosphatase non-receptor type 11 (Homo sapiens) (UniProt Q06124); assay: Allosteric inhibition of SHP2 in human A549 cells harboring KRAS mutant assessed as upregulation of YAP Y357 phosphorylation at 5 and 10 uM after 2 hrs by Western blot analysis; assay type: cell-based
# T1 sequence (whole entry): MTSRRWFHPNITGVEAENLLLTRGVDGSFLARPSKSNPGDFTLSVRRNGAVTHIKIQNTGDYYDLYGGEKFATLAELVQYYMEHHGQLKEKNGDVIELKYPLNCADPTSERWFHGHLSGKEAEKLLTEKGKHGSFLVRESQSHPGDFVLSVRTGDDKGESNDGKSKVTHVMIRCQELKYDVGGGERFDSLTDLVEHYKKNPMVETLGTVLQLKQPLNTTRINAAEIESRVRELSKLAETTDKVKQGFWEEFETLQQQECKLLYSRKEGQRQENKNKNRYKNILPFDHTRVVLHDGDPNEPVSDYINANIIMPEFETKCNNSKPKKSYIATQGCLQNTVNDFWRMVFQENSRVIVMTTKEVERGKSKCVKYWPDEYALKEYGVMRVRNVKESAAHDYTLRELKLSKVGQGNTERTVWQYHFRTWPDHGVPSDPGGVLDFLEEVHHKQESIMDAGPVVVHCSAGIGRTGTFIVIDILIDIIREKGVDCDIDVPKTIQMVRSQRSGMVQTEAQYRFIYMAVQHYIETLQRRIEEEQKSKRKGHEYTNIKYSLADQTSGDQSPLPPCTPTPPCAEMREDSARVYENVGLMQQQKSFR
# MOLT-4 = assay: Antiproliferative activity against human MOLT4 cells at 3 to 6 uM after 2 days by CellTiter-Glo assay; assay type: functional, cell-based; outline: as §1
# [2] = molecular target: Tyrosine-protein phosphatase non-receptor type 2 (Homo sapiens, UniProt P17706); assay: Inhibition of TC-PTP (unknown origin) expressed in Escherichia coli BL21(DE3) using DIFMUP as substrate preincubated for 20 mins followed by substrate addition measured after 20 mins by phosphatase assay
# Outline: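 Phosphatases purified from E. coli and run as for SHP2 E76A: 20 min room-temperature preincubation with compound in 0.1 M sodium acetate pH 5.0, then DIFMUP at each enzyme's Km, 20 min, fluorescence 358/455 nm. Eight 3-fold dilutions in duplicate; IC50 from at least three independent experiments.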
# Chain of Tyrosine-protein phosphatase non-receptor type 2 (P17706 whole entry): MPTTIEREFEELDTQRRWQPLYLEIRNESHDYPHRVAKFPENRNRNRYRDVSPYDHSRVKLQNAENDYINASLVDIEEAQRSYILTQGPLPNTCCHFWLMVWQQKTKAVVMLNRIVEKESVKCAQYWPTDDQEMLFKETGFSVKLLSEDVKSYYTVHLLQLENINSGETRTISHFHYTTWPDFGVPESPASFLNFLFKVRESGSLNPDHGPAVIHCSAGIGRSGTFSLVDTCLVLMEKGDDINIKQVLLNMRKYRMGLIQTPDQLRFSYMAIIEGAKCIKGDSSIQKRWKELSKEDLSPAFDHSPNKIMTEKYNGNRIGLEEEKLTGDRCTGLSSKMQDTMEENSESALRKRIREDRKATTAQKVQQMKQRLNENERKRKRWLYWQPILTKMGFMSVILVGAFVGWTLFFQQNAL
smiles,measurement,setting,value
CC1(N)CCN(c2nc(-c3ccc4cc(Br)ccc4c3)cs2)CC1,Activity,BT-474,Active
same,inhibition,[1],Active
same,Activity,MOLT-4,Active
same,IC50,[2],> 100 µM
